Screening data as filed in PubChem.
Most compounds without a hit are left out; they make up all but 0.96% or so of the library.
RPL19A TOR yeast = yeast TOR pathway RPL19A-GFP modulation; S. cerevisiae RPL19A-GFP strain, flow cytometry, 3 h; active compounds read low; percent response vs DMSO, % at 10 µM; hit rate 0.3% among 330,000; AID 2025;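 active means percent response vs DMSO below 50%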;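 further: median channel GFP fluorescence of the barcoded RPL19A-GFP strain; ratio of sample median GFP to plate DMSO average so 100% = DMSO; lower means less RPL19A-GFP as with rapamycin TOR inhibition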
AGP1 TOR yeast = yeast TOR pathway AGP1-GFP modulation. S. cerevisiae AGP1-GFP multiplex flow cytometry, 3 h; GFP as percent of DMSO wells. GFP response vs DMSO, % at 10 µM. hit rate 0.02% among 320,000;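 active means GFP response relative to DMSO above a set limit, near screen average plus 3 SD, cut at about 150% in these data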;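 further: median GFP channel fluorescence of the gated AGP1 strain per well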
LAP4 TOR yeast = modulators of TOR pathway LAP4-GFP in S. cerevisiae | S. cerevisiae LAP4-GFP multiplex, flow cytometry GFP, 3 h; median GFP as percent of DMSO wells | GFP response vs DMSO, % at 10 µM | hit rate 0.34% among 320,000 | AID 2023;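 active means GFP response vs DMSO above a set limit, about the screen mean plus 3 SD, cut at about 150% in these data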
CIT2 TOR yeast = yeast TOR pathway CIT2-GFP modulation. S. cerevisiae CIT2-GFP strain, flow cytometry, 3 h; 100 means same as DMSO wells. GFP response vs DMSO, % at 10 µM. hit rate 0.065% among 320,000;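 active means GFP response relative to DMSO above a set limit, near the screen mean plus 3 SD, cut at about 150% in these data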;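 further: ratio of well median GFP fluorescence to mean of DMSO wells on the plate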
MEP2 TOR yeast = modulators of TOR pathway MEP2-GFP in S. cerevisiae | S. cerevisiae MEP2-GFP strain, flow cytometry GFP, 3 h; 100% = DMSO control level | GFP response vs DMSO, % at 10 µM | hit rate 0.51% among 330,000 | AID 2016;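 active means GFP response versus DMSO above a set limit, roughly screen mean plus 3 SD, cut at about 180% in these data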;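 further: median GFP fluorescence of the barcode-gated MEP2-GFP cells per well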
T cell modulator = T cell immune modulation candidate; 2C CD8+ T cell-vesicle binding, flow cytometry; active compounds read low; hit rate 0.068% among 330,000; response (vesicle binding), % at 7 µM;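 active means response, share of CD8 T cells binding vesicles, and their 90th percentile fluorescence all below set limits, cut at about 80% in these data, passing the limit was not always enough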;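 further: values below 100% mean blocked vesicle binding to the CD8+ T cells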
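Assay system: 2C TCR transgenic mouse naive CD8+ T cells, MACS-purified | Read-out: CD8+ gate FL2 mean fluorescence as % of same-row positive control | Signal: High-throughput flow cytometry with anti-B7-1 and anti-CD8 staining | Timing: Binding step 1.5 h, 37 °C, antibody labelling 20 min, ice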
LAP4-GFP pick2 = reconfirmed LAP4-GFP TOR pathway modulator in yeast | shares compounds with LAP4 TOR yeast | S. cerevisiae LAP4-GFP strain, flow cytometry GFP, 3 h | GFP response vs DMSO, % at 10 µM | hit rate 20% among 590 | AID 2621;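 active means GFP signal as percent of the solvent control above about 150%, meaning raised reporter expression, limit read from the data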;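 further: ratio of well median GFP fluorescence to plate DMSO mean so 100% = DMSO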
MEP2-GFP pick2 = yeast MEP2-GFP modulation, second cherry pick; shares compounds with LAP4 TOR yeast; S. cerevisiae MEP2-GFP strain, flow cytometry GFP, 3 h; GFP response vs DMSO, % at 10 µM; hit rate 10% among 590; AID 2622;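 active means GFP signal above 150% of the solvent control wells, that is a rise of more than half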;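 further: median channel GFP fluorescence of all gated yeast cells per well; ratio of median GFP to plate DMSO average so 100% = DMSO level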
RPL19A-GFP pick2 = yeast RPL19A-GFP TOR reporter modulation, second cherry pick; GFP response vs DMSO, % at 10 µM; hit rate 3% among 590; S. cerevisiae RPL19A-GFP strain, flow cytometry GFP, 3 h; active compounds read low; 100% means same as DMSO wells; shares compounds with LAP4 TOR yeast; AID 2623;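 active means under 65% GFP response relative to DMSO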;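 further: median GFP channel fluorescence per well over the all cells gate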
CIT2-GFP pick2 = second confirmation of modulators of TOR reporter CIT2-GFP in yeast; hit rate 8% among 590; GFP response vs DMSO, % at 10 µM; S. cerevisiae CIT2-GFP strain, flow cytometry GFP, 3 h; DMSO control wells read 100%; shares compounds with LAP4 TOR yeast;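 active means GFP response vs DMSO above about 150%, limit read from the data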;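 further: median green fluorescence per well over all gated yeast cells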
AGP1 GFP CP2 = reconfirmed modulator of AGP1-GFP TOR reporter in yeast. percent response vs DMSO, % at 10 µM. shares compounds with LAP4 TOR yeast. S. cerevisiae AGP1-GFP strain, flow cytometry GFP, 3 h. 590 tested, under 10 active. AID 2643;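 active means over 150 percent of DMSO response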;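 further: median GFP channel fluorescence over all cells without mother daughter split; sample median GFP divided by mean DMSO control so 100% equals DMSO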
Yeast autofluor = compound is autofluorescent in yeast s288c cells; shares compounds with LAP4 TOR yeast; S. cerevisiae s288c, 520 nm autofluorescence, flow cytometry, 3 h; active compounds read high; zero means same as solvent-only cells; fluorescence change (kMESF span) at 33 µM; 610 tested, under 10 active; AID 2757;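 active means fluorescence span over the dose series, or activity score, above about 33, limit read from the data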
s288c autofl DR = TOR screen hit shows autofluorescence in yeast s288c. shares compounds with LAP4 TOR yeast. S. cerevisiae s288c parental, compound autofluorescence, flow cytometry, 3 h. fluorescence change (span) at 33 µM. 110 tested, under 10 active. AID 488829;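 active means fluorescence change span, or the activity score built from it, above 25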
TORC1 bypass gr = stops wildtype yeast growth while TORC1 bypass cells still grow | shares compounds with LAP4 TOR yeast | S. cerevisiae BY4741 spot growth rating, 48-72 h; active compounds read low | growth rating (0-3) at 30 µM | 120 tested, under 10 active | AID 504456;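 active means growth rating at most 1 for wild type yeast while the TORC1 bypass strain still grows fully, rated 3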
Active calls of the source: *; [ ] = dose if it differs, or a comment.

Cc1cccc(C(=O)NCC(=O)N2CCCCCCC2)c1 was read as RPL19A TOR yeast 102, AGP1 TOR yeast 97, LAP4 TOR yeast 96, CIT2 TOR yeast 92, MEP2 TOR yeast 101 and T cell modulator 209.
CCOC(=O)c1c(C)[nH]c(C)c1S(=O)(=O)N(C)CC(=O)NCc1cccc(Br)c1 was read as RPL19A TOR yeast 60, AGP1 TOR yeast 27, LAP4 TOR yeast 114, CIT2 TOR yeast 88, MEP2 TOR yeast 877*, T cell modulator 401, LAP4-GFP pick2 98, MEP2-GFP pick2 102, RPL19A-GFP pick2 101, CIT2-GFP pick2 103 and AGP1 GFP CP2 101.
`CCOC(=O)c1c(O)c2ccccc2n(CC)c1=O` gave RPL19A TOR yeast 74, AGP1 TOR yeast 81, LAP4 TOR yeast 142, CIT2 TOR yeast 84, MEP2 TOR yeast 106 and T cell modulator 398.
`Cc1ccc(S(=O)(=O)c2ncccc2[N+](=O)[O-])cc1` gave RPL19A TOR yeast 88, AGP1 TOR yeast 101, LAP4 TOR yeast 199*, CIT2 TOR yeast 99, MEP2 TOR yeast 104, T cell modulator 340, Yeast autofluor 0.3, s288c autofl DR 0.16 and TORC1 bypass gr 3.
For Cn1nc(CC(=O)Nc2ncc(Br)s2)c2ccccc2c1=O the results were RPL19A TOR yeast 64, AGP1 TOR yeast 26, LAP4 TOR yeast 92, CIT2 TOR yeast 99, MEP2 TOR yeast 158, T cell modulator 380, LAP4-GFP pick2 96, MEP2-GFP pick2 103, RPL19A-GFP pick2 100, CIT2-GFP pick2 106 and AGP1 GFP CP2 99.
`Cc1ccc(C(=O)/C=C\C(=O)c2ccc(C)cc2)cc1` gave RPL19A TOR yeast 97, AGP1 TOR yeast 84, LAP4 TOR yeast 168*, CIT2 TOR yeast 67, MEP2 TOR yeast 89, T cell modulator 291, LAP4-GFP pick2 120, MEP2-GFP pick2 113, RPL19A-GFP pick2 102, CIT2-GFP pick2 136 and AGP1 GFP CP2 99.
`COc1ccc(-c2cc(=O)c3c(OC)c(OC)c(OC)c(OC)c3o2)cc1OC` gave RPL19A TOR yeast 75, AGP1 TOR yeast 91, LAP4 TOR yeast 234*, CIT2 TOR yeast 84, MEP2 TOR yeast 93, T cell modulator 753, LAP4-GFP pick2 101, MEP2-GFP pick2 101, RPL19A-GFP pick2 100, CIT2-GFP pick2 102 and AGP1 GFP CP2 97.
For CCOC(=O)C1=C(COC(=O)CCOc2ccccc2)NC(=O)NC1C (configuration not stated) the results were RPL19A TOR yeast 96, AGP1 TOR yeast 97, LAP4 TOR yeast 102, CIT2 TOR yeast 96, MEP2 TOR yeast 106 and T cell modulator 236.
`Cc1ccc(N=c2ssnc2Cl)cc1` gave RPL19A TOR yeast 89, AGP1 TOR yeast 78, LAP4 TOR yeast 163*, CIT2 TOR yeast 81, MEP2 TOR yeast 99, T cell modulator 768, LAP4-GFP pick2 141, MEP2-GFP pick2 117, RPL19A-GFP pick2 95, CIT2-GFP pick2 117, AGP1 GFP CP2 96 and Yeast autofluor 0.8.
O=C1C=CC(=O)N1c1ccc(O)cc1 was read as RPL19A TOR yeast 90, AGP1 TOR yeast 94, LAP4 TOR yeast 185*, CIT2 TOR yeast 92, MEP2 TOR yeast 85, T cell modulator 107 and Yeast autofluor 3.
For O=S(=O)(Nc1ccc2c(c1)OCO2)c1ccc(F)c(F)c1 the results were RPL19A TOR yeast 99, AGP1 TOR yeast 99, LAP4 TOR yeast 101, CIT2 TOR yeast 102, MEP2 TOR yeast 95 and T cell modulator 376.
c1ccc(-c2nnnn2-c2ccccc2)cc1 was read as RPL19A TOR yeast 105, AGP1 TOR yeast 101, LAP4 TOR yeast 91, CIT2 TOR yeast 104, MEP2 TOR yeast 107 and T cell modulator 313.
CCOC(=O)c1ccc(N=Cc2nc(-c3ccccc3)oc2OC(C)=O)cc1 was read as RPL19A TOR yeast 92, AGP1 TOR yeast 85, LAP4 TOR yeast 208*, CIT2 TOR yeast 85, MEP2 TOR yeast 91, T cell modulator 460 and Yeast autofluor 0.51.
Screening Cc1nn2c(-c3ccncc3)nnc2c2ccccc12 returned RPL19A TOR yeast 60, AGP1 TOR yeast 58, LAP4 TOR yeast 101, CIT2 TOR yeast 65, MEP2 TOR yeast 106, T cell modulator 175, LAP4-GFP pick2 90, MEP2-GFP pick2 95, RPL19A-GFP pick2 65*, CIT2-GFP pick2 97, AGP1 GFP CP2 68, Yeast autofluor 0.3, s288c autofl DR 0.36 and TORC1 bypass gr 3.
`CCn1c(=O)c(C(C)=O)c(O)c2ccccc21` gave RPL19A TOR yeast 92, AGP1 TOR yeast 79, LAP4 TOR yeast 174*, CIT2 TOR yeast 58, MEP2 TOR yeast 92, T cell modulator 191 and Yeast autofluor -1.7.
O=C(N/N=C/c1cccn1-c1ccc([N+](=O)[O-])cc1)C(O)c1ccccc1 (configuration not stated) was read as RPL19A TOR yeast 102, AGP1 TOR yeast 112, LAP4 TOR yeast 95, CIT2 TOR yeast 104, MEP2 TOR yeast 107 and T cell modulator 198.
